In ChEMBL document CHEMBL1141557, “An expeditious one-pot synthesis of 1,6-dideoxy-N-alkylated nojirimycin derivatives and their inhibitory effects on the secretion of IFN-gamma and IL-4” (Bioorg Med Chem, 2008) one finds inhibition, IC50 and Activity data, which are given here for 9 compounds.

Activity calls are given as the source filed them. No cut-off for these calls is given here. Where only a bound is given, the exact number is not on record here.

A short description of experiment [1]: Inhibition of concanavalin A-induced BALB/c mouse splenocyte proliferation at 30 uM by MTT assay. It is filed as functional. The procedure, abridged: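 Mouse splenocytes stimulated with concanavalin A; proliferation read by MTT assay as the mitochondrial dehydrogenase activity of surviving cells, with compound at 30 µM.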
Experiment [2] can be described thus: Inhibition of alpha mannosidase. The procedure, abridged:
(§1)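 Enzyme added to substrate (0.4–5 mM) in 25 mM phosphate and nitrate buffer, with or without iminosugar at various concentrations. Substrates were p-nitrophenyl glycosides; β-galactosidase used o-nitrophenyl β-galactoside.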

Experiment [3] is described as follows: Inhibition of beta glucosidase. The procedure, abridged:
as §1

A short description of experiment [4]: Inhibition of alpha-L-fucosidase. Summed up: as §1
A short description of experiment [5]: Inhibition of alpha glucosidase. Summed up:
as §1

The target of experiment [6] is T1, Beta-mannosidase (Homo sapiens) (UniProt O00462).
T1 sequence (whole entry): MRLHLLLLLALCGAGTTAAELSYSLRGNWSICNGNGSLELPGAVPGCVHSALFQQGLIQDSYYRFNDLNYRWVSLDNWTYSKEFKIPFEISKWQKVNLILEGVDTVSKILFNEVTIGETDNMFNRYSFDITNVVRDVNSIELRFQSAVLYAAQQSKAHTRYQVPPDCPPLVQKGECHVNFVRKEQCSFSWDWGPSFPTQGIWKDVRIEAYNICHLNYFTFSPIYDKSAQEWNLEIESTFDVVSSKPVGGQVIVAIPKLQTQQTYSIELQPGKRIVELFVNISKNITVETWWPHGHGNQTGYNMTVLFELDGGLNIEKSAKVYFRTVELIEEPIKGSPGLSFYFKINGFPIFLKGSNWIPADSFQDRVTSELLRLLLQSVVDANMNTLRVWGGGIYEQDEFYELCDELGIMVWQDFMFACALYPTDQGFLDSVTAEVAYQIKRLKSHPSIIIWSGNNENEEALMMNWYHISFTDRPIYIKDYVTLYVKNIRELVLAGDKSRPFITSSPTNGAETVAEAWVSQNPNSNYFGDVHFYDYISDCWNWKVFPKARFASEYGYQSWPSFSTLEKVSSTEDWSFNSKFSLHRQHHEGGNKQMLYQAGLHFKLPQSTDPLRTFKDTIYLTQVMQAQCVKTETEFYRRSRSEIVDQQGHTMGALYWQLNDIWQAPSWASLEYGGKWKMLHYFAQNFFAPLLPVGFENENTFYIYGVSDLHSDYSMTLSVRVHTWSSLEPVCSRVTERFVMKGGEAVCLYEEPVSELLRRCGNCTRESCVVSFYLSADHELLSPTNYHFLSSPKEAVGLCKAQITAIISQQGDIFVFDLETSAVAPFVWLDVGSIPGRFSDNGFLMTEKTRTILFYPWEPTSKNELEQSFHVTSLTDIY
Put plainly: Inhibition of beta-mannosidase. The procedure, abridged: as §1

Experiment [7] in a line: Inhibition of alpha galactosidase. Summed up: as §1
In experiment [8] the test system is Splenocyte. Put plainly: Inhibition of IFN-gamma secretion in BALB/c mouse splenocytes at 60 uM after 72 hrs by ELISA. It counts as functional. The procedure, abridged:
(§2)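 Splenocytes from BALB/c mouse spleens, red cells lysed with Tris–NH4Cl pH 7.2, in RPMI-1640 with 10% newborn calf serum; 5 × 10^5 cells per well. Cells pretreated 4 h with 10 µg/mL concanavalin A (type IV), then given compound and held 72 h at 37 °C, 5% CO2. IFN-γ or IL-4 in the supernatant measured by mouse cytokine ELISA, quantified from a standard curve (15.63–500 pg/mL).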

Experiment [9] deals with Splenocyte. Briefly: Inhibition of IL4-secretion in BALB/c mouse splenocytes at 60 uM after 72 hrs by ELISA. It is filed as functional. The procedure, abridged:
as §2

Experiment [10] can be described thus: Inhibition of beta galactosidase. The procedure, abridged: as §1

Consider `OC[C@H]1NC[C@H](O)[C@@H](O)[C@@H]1O` [DUVOGLUSTAT], for which, in experiment [1], the inhibition at 30 µM came out at 15.6%.
For `CCCCN1C[C@H](O)[C@@H](O)[C@H](O)[C@H]1C`, the concentration for half-maximal inhibition (IC50) in [2] came out at 2000 µM; in experiment [3], 540 µM; in experiment [4], 3000 µM; in experiment [5], 77 µM; in experiment [7], 234 µM. Moreover, the result in [6] was inactive. For the same compound, the inhibition at 60 µM is 55.5% with Splenocyte [8] and 44% in the experiment on Splenocyte [9].
Turning to `COCCN1C[C@H](O)[C@@H](O)[C@H](O)[C@H]1C`, the result in experiment [2], in experiment [3], in experiment [5], in experiment [6], in experiment [10] and in experiment [7] was inactive. Also, the inhibition at 60 µM in the experiment on Splenocyte [8] was 16%; in the experiment with Splenocyte [9], 58.8%.
For `CC(=O)NCCN1C[C@H](O)[C@@H](O)[C@H](O)[C@H]1C`, the result in experiment [2], in experiment [4], in experiment [6] and in [7] was inactive. In addition, the IC50 in experiment [3] is more than 2000 µM. Besides, the inhibition at 60 µM is 9% in the experiment on Splenocyte [8] and 59.7% in the experiment with Splenocyte [9].
Regarding `C[C@@H]1[C@@H](O)[C@H](O)[C@@H](O)CN1CCO`, the outcome in [2], in experiment [5], in experiment [6], in [10] and in experiment [7] was inactive. Besides, the 50% inhibitory concentration (IC50) in [3] was 34 µM. Moreover, the inhibition at 60 µM with Splenocyte [8] was found to be 29%; in the experiment on Splenocyte [9], 57%.
For `C[C@@H]1[C@@H](O)[C@H](O)[C@@H](O)CN1CCN`, the outcome in [2], in [3], in experiment [4], in [6], in [10] and in experiment [7] was inactive. For the same compound, the inhibition at 60 µM turned out to be 41% in the experiment on Splenocyte [8] and 64% with Splenocyte [9].
Consider `C[C@H]1NC[C@H](O)[C@@H](O)[C@@H]1O`, for which the result in experiment [2], in experiment [3], in experiment [6], in experiment [10] and in experiment [7] was inactive. Moreover, the inhibition at 60 µM in the experiment with Splenocyte [8] was determined as 9%; in the experiment with Splenocyte [9], 58%.
Consider `C[C@@H]1[C@@H](O)[C@H](O)[C@@H](O)CN1C1CCCCC1`, for which the result in experiment [2], in experiment [3], in [6], in experiment [10] and in [7] was inactive. The inhibition at 60 µM in the experiment on Splenocyte [8] came out at 9.1%; in the experiment on Splenocyte [9], 57%.
With `CCCCCCCCCCN1C[C@H](O)[C@@H](O)[C@H](O)[C@H]1C`, the outcome in experiment [4], in [5], in experiment [6], in experiment [10] and in experiment [7] was inactive. This compound came in with an inhibition at 30 µM in experiment [1] of 48.3%. The inhibition at 60 µM in the experiment on Splenocyte [8] is 61%; in the experiment on Splenocyte [9], 90%.
